Laboratory results from ChEMBL document CHEMBL5576156, “New pyrazole-pyridazine hybrids as selective COX-2 inhibitors: design, synthesis, molecular docking, in silico studies and investigation of their anti-inflammatory potential by evaluation of TNF-α, IL-6, PGE-2 and NO in LPS-induced RAW264.7 macrophages” (RSC Med Chem, 2024).

How the values were obtained:
RAW264.7 [1] = assay: Antiinflammatory activity against LPS induced mouse RAW264.7 cells assessed as decrease in TNFalpha production at 50 uM after 24 hrs by ELISA; assay type: functional; parameters: scale not given: the % may be the effect or the level left
In short: (§1)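 RAW264.7 cells seeded at 5 × 10^3 per well and held 24 h at 37 °C, 5% CO2. Test compound given at 50 μM together with LPS 1 μg mL−1. Untreated cells were the blank, and LPS + DMSO (0.1% v/v final) was the negative control. IL-6, PGE-2 and TNF-α in the medium were measured by ELISA kits 24 h after treatment.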

RAW264.7 [2] = assay: Antiinflammatory activity against LPS induced mouse RAW264.7 cells assessed as decrease in IL6 production at 50 uM after 24 hrs by ELISA; assay type: functional; parameters: scale not given: the % may be the effect or the level left; in short: as §1
RAW264.7 [3] = assay: Antiinflammatory activity against LPS induced mouse RAW264.7 cells assessed as decrease in PGE2 production at 50 uM after 24 hrs by ELISA; assay type: functional; parameters: scale not given: the % may be the effect or the level left; in short: as §1
RAW264.7 [4] = assay: Antiinflammatory activity in LPS-induced mouse RAW264.7 cells assessed as inhibition of NO production at 20 uM pretreated for 2 hrs followed by LPS stimulation and measured after 24 hrs by Griess reagent based assay; assay type: functional; parameters: scale not given: the % may be the effect or the level left; conditions: time 26 hrs
In short: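 RAW264.7 cells pretreated with compound for 2 h, then stimulated with LPS 1 μg mL−1 for 24 h. Culture medium was mixed 1:1 with Griess reagent and held 10 min at room temperature. Absorbance at 540 nm was read as the NO indicator.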

[5] = biological target: T1, Prostaglandin G/H synthase 2 (Homo sapiens) (UniProt P35354); assay: Inhibition of COX-2 in human whole blood at 8 uM incubated for 24 hrs by immunoassay relative to control; assay type: tissue-based
T1 sequence (whole entry): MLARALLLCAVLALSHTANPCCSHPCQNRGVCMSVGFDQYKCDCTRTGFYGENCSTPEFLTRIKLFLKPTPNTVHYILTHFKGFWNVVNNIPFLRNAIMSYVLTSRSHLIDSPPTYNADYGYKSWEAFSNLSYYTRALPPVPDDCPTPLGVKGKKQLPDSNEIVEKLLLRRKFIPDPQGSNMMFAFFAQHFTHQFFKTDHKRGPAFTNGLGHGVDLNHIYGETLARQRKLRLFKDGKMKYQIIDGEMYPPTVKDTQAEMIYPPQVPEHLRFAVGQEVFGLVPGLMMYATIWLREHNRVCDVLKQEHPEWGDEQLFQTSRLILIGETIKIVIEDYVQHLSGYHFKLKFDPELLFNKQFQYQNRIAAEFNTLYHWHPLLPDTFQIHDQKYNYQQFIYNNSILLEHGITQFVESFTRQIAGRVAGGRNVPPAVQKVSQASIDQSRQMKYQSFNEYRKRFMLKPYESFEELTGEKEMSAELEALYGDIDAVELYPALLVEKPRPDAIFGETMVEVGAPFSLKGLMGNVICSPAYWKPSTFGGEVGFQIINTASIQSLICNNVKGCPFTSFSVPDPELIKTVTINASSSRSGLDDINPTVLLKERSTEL

Rattus norvegicus = assay: Antiinflammatory activity against carrageenin-induced rat paw edema at 10 mg/kg, po pretreated with carrageenin for 1 hr followed by compound addition and measured after 3 hrs; assay type: functional

SMILES | Activity (RAW264.7 [1]) [%] | Activity (RAW264.7 [2]) [%] | Activity (RAW264.7 [3]) [%] | Activity (RAW264.7 [4]) [%] | inhibition [5] [%] | Activity (Rattus norvegicus) [%]
COc1cc(/C=N/C2=NN=C(N)C2c2ccc(Cl)nn2)cc(OC)c1OC (stereo unspecified) | 70 | 78 | 64 | 70 |  | 
Cc1ccc(-c2cc(C(F)(F)F)nn2C2=NNC(Cl)C=C2)cc1 (stereo unspecified) |  |  |  |  | 78 | 
Cc1ccc(-c2cc(C(F)(F)F)nn2-c2ccc(S(N)(=O)=O)cc2)cc1 [CELECOXIB] | 75 | 83 | 69 |  |  | 
COc1cc(/C=N/C2=NNC(=O)C2c2ccc(Cl)nn2)cc(OC)c1OC (stereo unspecified) | 48 | 62 | 44 |  |  | 
Cc1cc(C)n(-c2ccc(=O)n(CC(=O)NCc3ccccc3)n2)n1 |  |  |  |  |  | 84
NC1=NN=C(/N=C/c2ccc(Br)cc2)C1c1ccc(Cl)nn1 (stereo unspecified) | 65 | 65 | 60 | 53 |  | 
